The test system of series [1] is female athymic nude (nu/nu) mice. Nature of the series: 14 day tolerability study, IP every 2 days. The series is classed as in vivo, mouse. Summed up:
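Female athymic nude mice (CrTac:NCr-Foxn1nu, 7–8 weeks) were randomized, n = 5 per group. Parent compound was given at 0.1, 0.25, 0.5 or 1.0 mg/kg, or the succinate at molar-equivalent 0.114, 0.285, 0.570 or 1.14 mg/kg. Vehicle was Tween80:Captex200:0.9% saline (8:2:90 v/v). Dosing was IP every 2 days for 14 days. Body weight was recorded every 2 days before dosing, and gross necropsy plus H&E histopathology were done.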

Series [2] can be described thus: Stability in mouse plasma lithium heparin and QC extracts. The class given is in vitro ADME.
Series [3] can be described thus: Stability in Tween80:Captex200P:0.9% saline formulation. The series is classed as physicochemical. The method in brief:
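The dried succinate was taken up in Tween 80:Captex 200P at 1 mg/mL. It was vortexed 30 s, sonicated 30 min and shaken about 16 h at 100 rpm at room temperature. It was then diluted in 0.9% saline to 0.1 mg/mL and serially diluted to 0.05 and 0.025 mg/mL. At 0, 1 and 4 h, aliquots were diluted 20-fold in acetone, with storage at 4 °C in between. Analysis was by UPLC-PDA-HRMS against acetone standards.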

Another series concerns MDA-MB-231. Briefly: Cell viability assay. The series is classed as cell-based, human. The settings on record: MDA-MB-231. The method in brief: (§1)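 RPMI1640 (OVCAR3, OVCAR4, MDA-MB-435) or DMEM (OVCAR8, MDA-MB-231) was used, with 10% FBS and penicillin/streptomycin. Cells were STR-validated and kept below 20 passages. Cells were plated at 5000 per well overnight, then given test compound at final 0.95–250 nM (nine levels, 0.5% DMSO) for 72 h at 37 °C. Viability was read by CellTiter-Blue absorbance, and IC50 was taken relative to DMSO. Paclitaxel (0.39–100 nM) was the control, with three biological replicates.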

Series [4] has as its system OVCAR4. Nature of the series: 2D foci assay. The class given is cell-based, human. The settings on record: OVCAR4, 50 nM for 8 h, two weeks colony formation, relative to vehicle. The method in brief: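 Cells were seeded at 200 per 60 mm dish and left to attach overnight. They were then exposed for 8 h to test compound (50 nM), DMSO vehicle or paclitaxel (10 nM). Medium was replaced and cells grew drug-free for about two weeks (15 days). Colonies were fixed in 4% paraformaldehyde, stained with 0.05% crystal violet, imaged and counted. There were three biological replicates, compared with vehicle by Dunnett's test.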

For series [5] the following is noted: cited from earlier work.
Series [6] deals with OVCAR4. Briefly: Cell viability assay. The class given is cell-based, human. Summed up: as §1
Another series has as its system OVCAR8. Briefly: Cell viability assay. The class given is cell-based, human. The method in brief: as §1
For series [7], the system named is OVCAR8-RFP cells xenografted IP. Briefly: OVCAR8-RFP IP xenograft. The series is classed as in vivo, mouse.

Molecules are shown by their SMILES.

For the molecule `CN1C(=O)[C@]23SS[C@@]1(C)C(=O)N2[C@H]1Nc2ccccc2[C@@]1([C@@]12c4ccccc4N[C@@H]1N1C(=O)[C@]4(C)SS[C@]1(C(=O)N4C)[C@H]2OC(=O)CCC(=O)O)[C@@H]3O` [verticillin A succinate], the “early removal of mice” value in series [1] (0.570 mg/kg IP every 2 days) is 13 day of treatment; in series [1] (1.14 mg/kg IP every 2 days), 8 days of treatment. Also, the tolerability entry is listed as “poorly tolerated” in series [1] (two higher dose levels, 0.570 and 1.14 mg/kg IP every 2 days); “well tolerated” in series [1] (two lower dose levels, 0.114 and 0.285 mg/kg IP every 2 days, 14 days). Also, the “stability in mouse plasma lithium heparin” value in [2] is reported as “poor stability”. The “stability of QC extracts” value in series [2] (4 °C autosampler, after approximately 19 h) is recorded as “not stable”. The “verticillin A succinate levels in formulation” value in [3] (4 h after preparation, stored at 4 °C) was “below the detection limit (BDL) or NF”; in [3] (immediately after preparation, all concentration levels tested), “below the quantitation limit (BQL) or not found/detected (NF)”. Moreover, the stability in formulation entry in series [3] (Tween80:Captex200P:0.9% saline, 0.1, 0.05 and 0.025 mg/mL, degrades almost immediately to verticillin A) was “not stable”. Also, in the series on MDA-MB-231, the cytotoxic activity result is recorded as “pronounced cytotoxic activities”. Further, the foci formation result in the series with OVCAR4 [4] is “completely abrogated foci formation”. Also, in [5], the solubility result is “greatly improved solubility”.

For the molecule `CN1C(=O)[C@]23SS[C@@]1(C)C(=O)N2[C@H]1Nc2ccccc2[C@@]1([C@@]12c4ccccc4N[C@@H]1N1C(=O)[C@@]4(C)SS[C@]1(C(=O)N4C)[C@H]2O)[C@@H]3O` [verticillin A], the “early removal of mice” value in [1] (0.5 mg/kg IP every 2 days) is 13 day of treatment; in series [1] (1.0 mg/kg IP every 2 days), 8 days of treatment. In [1] (IP every 2 days, 14 days, female athymic nude mice), the “maximal tolerated IP dose” value turned out to be 0.25 mg/kg. For the same molecule, the tolerability result was “poorly tolerated” in series [1] (two higher dose levels, 0.5 and 1.0 mg/kg IP every 2 days); “well tolerated” in series [1] (two lower dose levels, 0.100 and 0.250 mg/kg IP every 2 days, 14 days). The figures for the cytotoxic activity result with MDA-MB-231, in the series with OVCAR4 [6] and with OVCAR8 were “pronounced cytotoxic activities”, “nanomolar cytotoxic activity” and “nanomolar cytotoxic activity”, respectively. Also, the foci formation entry with OVCAR4 [4] was “completely abrogated foci formation”. Moreover, in series [7] (0.25 mg/kg in DMSO twice weekly for four weeks), the “liver and organ gross morphology” value is listed as “did not demonstrate changes in liver morphology”. The tumor burden entry in series [7] (0.25 mg/kg twice weekly for four weeks, compared to DMSO) is listed as “reduced”.
